{
  "source": "ChEMBL document CHEMBL3244396",
  "about": "“Synthesis and antileukemic activity of 5-substituted 2,3-dihydro-6,7-bis(hydroxymethyl)-1H-pyrrolizine diesters” (J Med Chem, 1977)",
  "key": {"P388 [1]": {"tested_on": "P388", "assay": "Antitumor activity against mouse P388 cells allografted in male CDF1 mouse assessed as disease cures by measuring 30-days host survival at 400 mg/kg, ip administered daily for 9 days as saline with Tween-80 solution starting 24 hrs after tumor inoculation relative to control", "format": "functional", "details": "route intraperitoneal", "how_it_was_run": "(§1)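 P388 ascitic cell inoculum given ip to CDF1 mice of the sex in each line. Nine daily ip doses in saline with Tween-80 as vehicle, starting 24 h after inoculation. Median survival time expressed as %T/C (>125 significant); \"cure\" defined as 30-day survival.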"}, "P388 [2]": {"tested_on": "P388", "assay": "Antitumor activity against mouse P388 cells allografted in female CDF1 mouse assessed as change in body weight at 100 mg/kg, ip administered daily for 9 days as saline with Tween-80 solution starting 24 hrs after tumor inoculation", "format": "functional", "details": "route intraperitoneal", "how_it_was_run": "(§2)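 Ascitic fluid carrying P388 cells was inoculated ip. Compound was given ip in nine daily doses, starting 24 h after inoculation, in Klucel (hydroxypropylcellulose) suspension or in saline with Tween-80. Body-weight difference (treated minus control) was recorded on day 5. Survival was scored as %T/C of median survival time, and 30-day survival counted as cure.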"}, "P388 [3]": {"tested_on": "P388", "assay": "Antitumor activity against mouse P388 cells allografted in female CDF1 mouse assessed as disease cures by measuring 30-days host survival at 100 mg/kg, ip administered daily for 9 days as saline with Tween-80 solution starting 24 hrs after tumor inoculation relative to control", "format": "functional", "details": "route intraperitoneal", "how_it_was_run": "as §1"}, "Mus musculus [4]": {"tested_on": "Mus musculus", "assay": "Toxicity in female CDF1 mouse allografted with mouse P388 cells assessed as animal survival at 25 mg/kg, ip administered daily for 9 days as saline with Tween-80 solution starting 24 hrs after tumor inoculation", "format": "organism-based", "parameters": "dose 25 mg/kg, route intraperitoneal", "details": "in vivo", "how_it_was_run": "(§3)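 P-388 leukemia ascitic fluid implanted ip. Compound dosed ip in saline with Tween-80 vehicle, once daily for nine doses from 24 h after tumor inoculation. Acute toxicity scored as toxicity-day survivors per group. Survival was followed up to 30 days, with 30-day survival counted as \"cure\". Follows NCI screening protocols.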"}, "Mus musculus [5]": {"tested_on": "Mus musculus", "assay": "Toxicity in female CDF1 mouse allografted with mouse P388 cells assessed as animal survival at 100 mg/kg, ip administered daily for 9 days as saline with Tween-80 solution starting 24 hrs after tumor inoculation", "format": "organism-based", "parameters": "dose 100 mg/kg, route intraperitoneal", "details": "in vivo", "how_it_was_run": "as §3"}, "Mus musculus [6]": {"tested_on": "Mus musculus", "assay": "Toxicity in male CDF1 mouse allografted with mouse P388 cells assessed as animal survival at 100 mg/kg, ip administered daily for 9 days as saline with Tween-80 solution starting 24 hrs after tumor inoculation", "format": "organism-based", "parameters": "dose 100 mg/kg, route intraperitoneal", "details": "in vivo", "how_it_was_run": "as §3"}, "P388 [7]": {"tested_on": "P388", "assay": "Antitumor activity against mouse P388 cells allografted in female CDF1 mouse assessed as disease cures by measuring 30-days host survival at 50 mg/kg, ip administered daily for 9 days as saline with Tween-80 solution starting 24 hrs after tumor inoculation relative to control", "format": "functional", "details": "route intraperitoneal", "how_it_was_run": "as §1"}, "P388 [8]": {"tested_on": "P388", "assay": "Antitumor activity against mouse P388 cells allografted in female CDF1 mouse assessed as change in body weight at 25 mg/kg, ip administered daily for 9 days as saline with Tween-80 solution starting 24 hrs after tumor inoculation", "format": "functional", "details": "route intraperitoneal", "how_it_was_run": "as §2"}, "Mus musculus [9]": {"tested_on": "Mus musculus", "assay": "Toxicity in male CDF1 mouse allografted with mouse P388 cells assessed as animal survival at 50 mg/kg, ip administered daily for 9 days as saline with Tween-80 solution starting 24 hrs after tumor inoculation", "format": "organism-based", "parameters": "dose 50 mg/kg, route intraperitoneal", "details": "in vivo", "how_it_was_run": "as §3"}, "Mus musculus [10]": {"tested_on": "Mus musculus", "assay": "Toxicity in female CDF1 mouse allografted with mouse P388 cells assessed as animal survival at 50 mg/kg, ip administered daily for 9 days as saline with Tween-80 solution starting 24 hrs after tumor inoculation", "format": "organism-based", "parameters": "dose 50 mg/kg, route intraperitoneal", "details": "in vivo", "how_it_was_run": "as §3"}, "P388 [11]": {"tested_on": "P388", "assay": "Antitumor activity against mouse P388 cells allografted in male CDF1 mouse assessed as disease cures by measuring 30-days host survival at 25 mg/kg, ip administered daily for 9 days as saline with Tween-80 solution starting 24 hrs after tumor inoculation relative to control", "format": "functional", "details": "route intraperitoneal", "how_it_was_run": "as §1"}, "P388 [12]": {"tested_on": "P388", "assay": "Antitumor activity against mouse P388 cells allografted in male CDF1 mouse assessed as disease cures by measuring 30-days host survival at 200 mg/kg, ip administered daily for 9 days as saline with Tween-80 solution starting 24 hrs after tumor inoculation relative to control", "format": "functional", "details": "route intraperitoneal", "how_it_was_run": "as §1"}, "P388 [13]": {"tested_on": "P388", "assay": "Antitumor activity against mouse P388 cells allografted in male CDF1 mouse assessed as disease cures by measuring 30-days host survival at 100 mg/kg, ip administered daily for 9 days as saline with Tween-80 solution starting 24 hrs after tumor inoculation relative to control", "format": "functional", "details": "route intraperitoneal", "how_it_was_run": "as §1"}, "P388 [14]": {"tested_on": "P388", "assay": "Antitumor activity against mouse P388 cells allografted in male CDF1 mouse assessed as change in body weight at 50 mg/kg, ip administered daily for 9 days as saline with Tween-80 solution starting 24 hrs after tumor inoculation", "format": "functional", "details": "route intraperitoneal", "how_it_was_run": "as §2"}, "Mus musculus [15]": {"tested_on": "Mus musculus", "assay": "Toxicity in male CDF1 mouse allografted with mouse P388 cells assessed as animal survival at 400 mg/kg, ip administered daily for 9 days as saline with Tween-80 solution starting 24 hrs after tumor inoculation", "format": "organism-based", "parameters": "dose 400 mg/kg, route intraperitoneal", "details": "in vivo", "how_it_was_run": "as §3"}, "P388 [16]": {"tested_on": "P388", "assay": "Antitumor activity against mouse P388 cells allografted in female CDF1 mouse assessed as change in body weight at 50 mg/kg, ip administered daily for 9 days as saline with Tween-80 solution starting 24 hrs after tumor inoculation", "format": "functional", "details": "route intraperitoneal", "how_it_was_run": "as §2"}, "Mus musculus [17]": {"tested_on": "Mus musculus", "assay": "Toxicity in male CDF1 mouse allografted with mouse P388 cells assessed as animal survival at 25 mg/kg, ip administered daily for 9 days as saline with Tween-80 solution starting 24 hrs after tumor inoculation", "format": "organism-based", "parameters": "dose 25 mg/kg, route intraperitoneal", "details": "in vivo", "how_it_was_run": "as §3"}, "P388 [18]": {"tested_on": "P388", "assay": "Antitumor activity against mouse P388 cells allografted in male CDF1 mouse assessed as change in body weight at 400 mg/kg, ip administered daily for 9 days as saline with Tween-80 solution starting 24 hrs after tumor inoculation", "format": "functional", "details": "route intraperitoneal", "how_it_was_run": "as §2"}, "P388 [19]": {"tested_on": "P388", "assay": "Antitumor activity against mouse P388 cells allografted in male CDF1 mouse assessed as change in body weight at 100 mg/kg, ip administered daily for 9 days as saline with Tween-80 solution starting 24 hrs after tumor inoculation", "format": "functional", "details": "route intraperitoneal", "how_it_was_run": "as §2"}, "P388 [20]": {"tested_on": "P388", "assay": "Antitumor activity against mouse P388 cells allografted in male CDF1 mouse assessed as change in body weight at 25 mg/kg, ip administered daily for 9 days as saline with Tween-80 solution starting 24 hrs after tumor inoculation", "format": "functional", "details": "route intraperitoneal", "how_it_was_run": "as §2"}, "P388 [21]": {"tested_on": "P388", "assay": "Antitumor activity against mouse P388 cells allografted in male CDF1 mouse assessed as disease cures by measuring 30-days host survival at 50 mg/kg, ip administered daily for 9 days as saline with Tween-80 solution starting 24 hrs after tumor inoculation relative to control", "format": "functional", "details": "route intraperitoneal", "how_it_was_run": "as §1"}, "P388 [22]": {"tested_on": "P388", "assay": "Antitumor activity against mouse P388 cells allografted in male CDF1 mouse assessed as change in body weight at 200 mg/kg, ip administered daily for 9 days as saline with Tween-80 solution starting 24 hrs after tumor inoculation", "format": "functional", "details": "route intraperitoneal", "how_it_was_run": "as §2"}, "Mus musculus [23]": {"tested_on": "Mus musculus", "assay": "Toxicity in male CDF1 mouse allografted with mouse P388 cells assessed as animal survival at 200 mg/kg, ip administered daily for 9 days as saline with Tween-80 solution starting 24 hrs after tumor inoculation", "format": "organism-based", "parameters": "dose 200 mg/kg, route intraperitoneal", "details": "in vivo", "how_it_was_run": "as §3"}, "P388 [24]": {"tested_on": "P388", "assay": "Antitumor activity against mouse P388 cells allografted in female CDF1 mouse assessed as disease cures by measuring 30-days host survival at 25 mg/kg, ip administered daily for 9 days as saline with Tween-80 solution starting 24 hrs after tumor inoculation relative to control", "format": "functional", "details": "route intraperitoneal", "how_it_was_run": "as §1"}},
  "data": [
    {"smiles": "O=C(NC1CCCCC1)OCc1c(COC(=O)NC2CCCCC2)c(-c2ccc(Cl)c(Cl)c2)n2c1CCC2", "values": [
      {"measurement": "T/C", "setting": "P388 [1]", "value": 79, "unit": "%"},
      {"measurement": "Activity", "setting": "P388 [2]", "value": -2.5, "unit": "g"},
      {"measurement": "T/C", "setting": "P388 [3]", "value": 212, "unit": "%"},
      {"measurement": "Activity", "setting": "Mus musculus [4]", "value": "Non-toxic"},
      {"measurement": "Activity", "setting": "Mus musculus [5]", "value": "Non-toxic"},
      {"measurement": "Activity", "setting": "Mus musculus [6]", "value": "Non-toxic"},
      {"measurement": "T/C", "setting": "P388 [7]", "value": 174, "unit": "%"},
      {"measurement": "Activity", "setting": "P388 [8]", "value": -1.1, "unit": "g"},
      {"measurement": "Activity", "setting": "Mus musculus [9]", "value": "Non-toxic"},
      {"measurement": "Activity", "setting": "Mus musculus [10]", "value": "Non-toxic"},
      {"measurement": "T/C", "setting": "P388 [11]", "value": 150, "unit": "%"},
      {"measurement": "T/C", "setting": "P388 [12]", "value": 91, "unit": "%"},
      {"measurement": "T/C", "setting": "P388 [13]", "value": 187, "unit": "%"},
      {"measurement": "Activity", "setting": "P388 [14]", "value": -0.6, "unit": "g"},
      {"measurement": "Activity", "setting": "Mus musculus [15]", "value": "Non-toxic"},
      {"measurement": "Activity", "setting": "P388 [16]", "value": -2, "unit": "g"},
      {"measurement": "Activity", "setting": "Mus musculus [17]", "value": "Non-toxic"},
      {"measurement": "Activity", "setting": "P388 [18]", "value": -4, "unit": "g"},
      {"measurement": "Activity", "setting": "P388 [19]", "value": -1.2, "unit": "g"},
      {"measurement": "Activity", "setting": "P388 [20]", "value": -0.6, "unit": "g"},
      {"measurement": "T/C", "setting": "P388 [21]", "value": 166, "unit": "%"},
      {"measurement": "Activity", "setting": "P388 [22]", "value": -2.8, "unit": "g"},
      {"measurement": "Activity", "setting": "Mus musculus [23]", "value": "Non-toxic"},
      {"measurement": "T/C", "setting": "P388 [24]", "value": 168, "unit": "%"}
    ]}
  ]
}
